In ChEMBL document CHEMBL4270524, “Enhanced antimalarial activity of plasmepsin V inhibitors by modification of the P2 position of PEXEL peptidomimetics” (Eur J Med Chem, 2018):
Calls of active or inactive are those of the source. No cut-off for these calls is given here. Square brackets hold non-standard residues; d marks the D form. Peptide text beside a SMILES is read from it. * marks the point of attachment. Dip = N[C@H](C(=O)O)C(c1ccccc1)c1ccccc1; Sta = CC(C)C[C@H](N)[C@@H](O)CC(=O)O; Igl = N[C@H](C(=O)O)C1Cc2ccccc2C1; Chg = N[C@H](C(=O)O)C1CCCCC1; NHPhenethyl = c1ccc(CCN*)cc1; Nva = CCC[C@H](N)C(=O)O; Cbz = O=C(OCc1ccccc1)*

Tests used:
[1] = test system: HepG2; assay: Cytotoxicity against human HepG2 cells after 48 hrs by CellTiter-Glo assay; format: functional, cell-based; conditions: HepG2, 48 h
In short: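 Cells kept in DMEM with 10% FCS at 37 °C, 5% CO2. 1 × 10^4 cells seeded per well and exposed to a 10-point compound titration for 48 h at 37 °C. Viability normalised to DMSO (100%) and 10 µM bortezomib (0%). EC50 given as mean and SD of three experiments.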

[2] = test system: Plasmodium falciparum; assay: Antiplasmodial activity against ring-stage Plasmodium falciparum 3D7 assessed as reduction in parasite viability after 72 hrs by LDH assay; format: functional, organism-based; conditions: 3D7, 72 h
In short: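 Sorbitol-synchronised early ring-stage parasites grown in RPMI-HEPES with L-glutamine and Albumax II, exposed to ten-point compound titrations in DMSO (≤0.02% final) for 72 h. Parasitemia read by LDH activity (NADH consumption) relative to DMSO control. EC50 from 4-parameter variable-slope sigmoidal fit; means and SD of three independent experiments.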

[3] = Inhibition of recombinant Plasmodium vivax plasmepsin 5 expressed in High five insect cells using DABCYLRNKRTLAQKQ-E-EDANS as substrate measured after 120 mins by fluorescence assay
In short: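 Enzyme purified by anti-FLAG affinity then Superdex 75 gel filtration. Each well held 2.5 ng enzyme and 12 µM (Km) substrate in 25 mM Tris-HCl/25 mM MES pH 6.4 with 0.005% Tween-20 and 1% DMSO final. Ten-point 1-in-3 compound dilutions. Fluorescence read at ex 340/em 495 nm. IC50 from four-parameter fit constrained to 0 and 100%; mean and SD, n=3.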

[4] = target: Plasmepsin V (Plasmodium falciparum (isolate 3D7)) (UniProt Q8I6Z5); assay: Inhibition of plasmepsin 5 in Plasmodium falciparum 3D7 co-expressing PfEMP3-GFP infected in human erythrocytes assessed as accumulation of uncleaved PfEMP3-GFP after 3 hrs by immunoblot analysis; format: cell-based
In short: (§1)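 Parasites cultured in O+ erythrocytes at 4% haematocrit in RPMI 1640 with 25 mM HEPES pH 7.4, 0.2% bicarbonate, 0.5% Albumax II under 5% CO2/5% O2 gas at 37 °C. Magnet-purified 24–34 h trophozoites treated 3 h at 37 °C; DMSO vehicle control. Saponin-lysed pellets run on SDS-PAGE and probed with anti-GFP, with HSP70 as loading control. ECL read-out, quantified by densitometry.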

[5] = target: Plasmepsin V (Plasmodium falciparum (isolate 3D7)) (UniProt Q8I6Z5); assay: Inhibition of plasmepsin 5 in Plasmodium falciparum 3D7 co-expressing PfEMP3-GFP infected in human erythrocytes assessed as accumulation of uncleaved PfEMP3-GFP at 1 to 10 uM after 3 hrs by immunoblot analysis; format: cell-based; in short: as §1

Sequence of Plasmepsin V (Plasmodium falciparum (isolate 3D7)) (Q8I6Z5 whole entry, looked up): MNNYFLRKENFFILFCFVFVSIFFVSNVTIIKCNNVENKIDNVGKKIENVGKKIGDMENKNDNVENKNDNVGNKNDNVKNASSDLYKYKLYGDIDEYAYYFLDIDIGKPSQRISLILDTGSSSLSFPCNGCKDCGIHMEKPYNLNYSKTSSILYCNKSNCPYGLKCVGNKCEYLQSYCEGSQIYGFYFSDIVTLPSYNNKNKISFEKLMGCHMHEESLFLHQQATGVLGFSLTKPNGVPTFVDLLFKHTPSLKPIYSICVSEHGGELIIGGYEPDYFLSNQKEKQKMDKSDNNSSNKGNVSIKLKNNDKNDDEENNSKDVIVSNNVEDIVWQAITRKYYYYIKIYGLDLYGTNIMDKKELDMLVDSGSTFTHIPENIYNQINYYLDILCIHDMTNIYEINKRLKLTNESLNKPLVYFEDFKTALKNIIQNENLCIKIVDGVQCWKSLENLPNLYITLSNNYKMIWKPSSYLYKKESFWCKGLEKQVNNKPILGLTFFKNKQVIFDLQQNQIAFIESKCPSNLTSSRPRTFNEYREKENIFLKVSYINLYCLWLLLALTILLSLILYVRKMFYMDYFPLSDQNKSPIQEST

| inhibition [4] | inhibition [5] | Structure (SMILES) | EC50 [1] [µM] | EC50 [2] [µM] | IC50 [3] [µM] |
| --- | --- | --- | --- | --- | --- |
| – | – | CC(C)C[C@H](NC(=O)[C@@H](NC(=O)[C@H](CCCNC(=N)N)NC(=O)OCc1ccccc1)C(C)C)[C@@H](O)CC(=O)NCCc1ccccc1 (Cbz-Arg-Val-[Sta]-NHPhenethyl) | > 40 | 3.39 | 0.116 |
| – | – | CC(C)C[C@H](NC(=O)[C@@H](NC(=O)[C@H](CCCNC(=N)N)NC(=O)OCc1ccccc1)C(c1ccccc1)c1ccccc1)[C@@H](O)CC(=O)NCCc1ccccc1 (Cbz-Arg-[Dip]-[Sta]-NHPhenethyl) | > 40 | > 10 | > 10 |
| Active | – | CC(C)C[C@H](NC(=O)[C@@H](NC(=O)[C@H](CCCNC(=N)N)NC(=O)OCc1ccccc1)C1CCCCC1)[C@@H](O)CC(=O)NCCc1ccccc1 (Cbz-Arg-[Chg]-[Sta]-NHPhenethyl) | 36.7 | 1.22 | 0.029 |
| – | – | CC(C)C[C@H](NC(=O)[C@@H](NC(=O)[C@H](CCCNC(=N)N)NS(=O)(=O)Cc1ccccc1)C(C)C)[C@@H](O)CC(=O)NCCc1ccccc1 | > 40 | 4.03 | 0.123 |
| – | – | CC(C)C[C@H](NC(=O)[C@@H](NC(=O)[C@H](CCCNC(=N)N)NC(=O)OCc1ccccc1)[C@H](C)c1ccccc1)[C@@H](O)CC(=O)NCCc1ccccc1 | 35.4 | > 10 | > 10 |
| – | – | CC(C)C[C@H](NC(=O)[C@H](C)NC(=O)[C@H](CCCNC(=N)N)NC(=O)OCc1ccccc1)[C@@H](O)CC(=O)NCCc1ccccc1 (Cbz-Arg-Ala-[Sta]-NHPhenethyl) | > 40 | > 10 | 7.18 |
| – | Active | CC(C)C[C@H](NC(=O)[C@@H](NC(=O)[C@H](CCONC(=N)N)NC(=O)OCc1ccccc1)C(C)C)[C@@H](O)CC(=O)NCCc1ccccc1 | > 40 | 0.43 | 0.019 |
| – | – | CCC[C@H](NC(=O)[C@H](CCCNC(=N)N)NC(=O)OCc1ccccc1)C(=O)N[C@@H](CC(C)C)[C@@H](O)CC(=O)NCCc1ccccc1 (Cbz-Arg-[Nva]-[Sta]-NHPhenethyl) | – | 2.4 | 0.116 |
| – | – | CCC(CC)[C@H](NC(=O)[C@H](CCCNC(=N)N)NC(=O)OCc1ccccc1)C(=O)N[C@@H](CC(C)C)[C@@H](O)CC(=O)NCCc1ccccc1 | > 40 | 4.11 | 0.112 |
| – | – | CC(C)C[C@H](NC(=O)[C@H](CO)NC(=O)[C@H](CCCNC(=N)N)NC(=O)OCc1ccccc1)[C@@H](O)CC(=O)NCCc1ccccc1 (Cbz-Arg-Ser-[Sta]-NHPhenethyl) | > 40 | > 10 | > 10 |
| – | – | CC(C)C[C@H](NC(=O)[C@@H](NC(=O)[C@H](CCCNC(=N)N)NC(=O)OCc1ccccc1)C1Cc2ccccc2C1)[C@@H](O)CC(=O)NCCc1ccccc1 (Cbz-Arg-[Igl]-[Sta]-NHPhenethyl) | 23.5 | 6.18 | 0.661 |
| – | – | CC(C)C[C@H](NC(=O)[C@@H](NC(=O)[C@H](CCCNC(=N)N)NC(=O)OCc1ccccc1)[C@@H](C)O)[C@@H](O)CC(=O)NCCc1ccccc1 (Cbz-Arg-Thr-[Sta]-NHPhenethyl) | > 40 | > 10 | 2.02 |
| – | – | CC(C)C[C@H](NC(=O)[C@@H](NC(=O)[C@H](CCCNC(=N)N)NC(=O)OCc1ccccc1)[C@H](O)c1ccccc1)[C@@H](O)CC(=O)NCCc1ccccc1 | > 40 | > 10 | 6.56 |
| – | – | CC(C)C[C@H](NC(=O)[C@H](Cc1ccccc1)NC(=O)c1cnccn1)B(O)O [BORTEZOMIB] | 0.01 | – | – |
